# Assay outcomes (PubChem BioAssay)
# KCNQ1 act – potentiates or activates the human KCNQ1 potassium channel. CHO-K1 KCNQ1, thallium flux FluxOR fluorescence; active compounds read high. B-score at 10 µM. hit rate 0.35% among 310,000;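 active = fluorescence ratio B-score, a plate-corrected score, at least three library SD, with initial intensity B-score within 5 SD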
#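 Assay system: stable KCNQ1 CHO-K1 line; medium: assay buffer, equal DMSO in all wells; timing: 90 min dye loading and 20 min compound exposure, both at room temperature; technique: kinetic FluxOR thallium fluorescence, 10-s 1-Hz baseline, 110-s post-stimulus read; read-out basis: B score of baseline-normalized fluorescence ratio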
# hERG rescue – shields human hERG channel from block by proarrhythmic agents; CHO-hERG, FluxOR thallium flux, dofetilide IC70 present; AID 1511; activation (rescue from dofetilide block), less the hit threshold, % at 10 µM; Q12809; hit rate 0.51% among 310,000;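 active = activation above the mean of controls blocked by dofetilide plus 5 SD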;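 note: thallium influx through hERG after potassium depolarization seen as dye fluorescence rise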
# KCNK9 block – inhibitors of human KCNK9 two-pore domain potassium channel. B-score at 10 µM. Q9NPC2. AID 488922. hit rate 1.2% among 310,000. HEK293 KCNK9, FluxOR thallium flux fluorescence; active compounds read low;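 active = ratio B-score over 3 SD below the library mean, with starting fluorescence within 5 SD of its mean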;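 note: negative B-score means less thallium flux so channel inhibition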
# KCNQ1 inh – blocks the human KCNQ1 potassium channel; AID 2642; CHO-K1 KCNQ1, FluxOR thallium flux fluorescence; active compounds read high; P51787; hit rate 1.3% among 310,000; B-score at 10 µM;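 active = compounds whose thallium flux B-score, printed positive for inhibition, exceeds three library SD while starting fluorescence stays within three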;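 note: channel opened by potassium depolarization with thallium stimulus after 20 min compound exposure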
# KCNK3 inh – human KCNK3 channel inhibition, primary screen; B-score at 10 µM; hit rate 0.84% among 340,000; O14649; CHO-KCNK3 thallium flux, FluxOR fluorescence; active compounds read low; AID 602410;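 active = B-score under library mean minus 4 SD, starting fluorescence ratio at most library mean plus 5 SD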;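 note: more negative B-score means stronger inhibition of thallium flux through KCNK3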
# Cl transport mod – modulators of human KCC2 chloride dependent transport; KCC2 cells, thallium flux FluoZin-2 fluorescence; B-score of Tl+ flux slope (higher = more flux/activation; lower = inhibition) at 10 µM; hit rate 2.2% among 190,000; AID 1456;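 active = thallium flux slope and its plate-corrected score both differing from the plate sample mean at a set confidence after two filtering rounds, in either direction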;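 note: slope of fluorescence scaled to starting intensity during 10 to 20 s after thallium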
# KCC2 secondary – confirmation of human KCC2 transport modulators. shares compounds with Cl transport mod. HEK293-KCC2, thallium flux, FluoZin2 fluorescence; active compounds read high. normalised thallium flux (F/F0 slope) at 10 µM. hit rate 15% among 3,700;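 active = thallium flux slope above the same plate's solvent-only control mean plus 3 SD; inconclusive = the two replicate wells disagree; inactive = no significant difference from solvent-only control wells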
# KCC2 bumet counter – thallium flux despite bumetanide block in KCC2 cells, secondary assay 3. normalized thallium flux at 10 µM. HEK293-KCC2 + bumetanide/ouabain, thallium flux FluoZin2; active compounds read high. AID 1714. hit rate 49% among 3,700. shares compounds with Cl transport mod;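 active = thallium entry rate above the same plate's blocked-transporter control wells by more than 3 SD; inconclusive = the two repeat wells disagree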;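 note: raw slope of fluorescence over initial fluorescence between 10 and 20 s after thallium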
# KCC2 secondary2 – confirmation of human KCC2 transport modulators; shares compounds with Cl transport mod; HEK293-KCC2, thallium flux FluoZin2 fluorescence; actives lie on both sides; F/F0 rise rate, 10–20 s post-thallium; normalized thallium flux at 10 µM; hit rate 23% among 3,700;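 active = thallium flux slope more than 3 SD above or below the plate's solvent-only control mean, mostly below; inconclusive = the two repeat wells disagreed; inactive = no significant shift from solvent-only controls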;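 note: raw slope with 0.1% DMSO as baseline and bumetanide as block control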
# HEK293 Tl flux – counter-screen for KCC2 modulators: effect in parental HEK293 cells | shares compounds with Cl transport mod | thallium flux FluoZin2, ouabain; baseline-ratio fluorescence slope, 10–20 s after thallium | thallium flux rate (normalised fluorescence) at 10 µM | hit rate 46% among 3,700 | AID 1716;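 active = thallium flux rate significantly above the same plate's solvent-only control wells, beyond their mean plus 3 SD; inconclusive = the two replicate wells gave conflicting results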
# KCC2 retest ouab – KCC2 (human) modulation, ouabain retest. HEK293-KCC2, thallium flux FluoZin2 fluorescence; bidirectional: low = inhibitor, high = activator. raw Tl+ flux slope (below DMSO = inhibition, above = activation) at 10 µM. hit rate 48% among 3,700. AID 1717. shares compounds with Cl transport mod;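 active = thallium flux slope beyond 3 SD from same-plate DMSO control mean in most replicates, usually higher, sometimes lower; inconclusive = repeat tests gave conflicting results; inactive = no significant difference from controls in most replicates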;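 note: slope of initial-normalized fluorescence between seconds 10 and 20 after thallium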
# HEK counter2 – parental HEK flux effect, counter-screen 2; hit rate 33% among 3,700; shares compounds with Cl transport mod; AID 1718; thallium flux slope at 10 µM; HEK293 parental, thallium flux FluoZin-2 fluorescence slope;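 active = thallium flux slope above the same plate's solvent-control mean plus 3 SD in both duplicate wells; inconclusive = duplicate wells that disagreed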;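 note: run without ouabain in cells lacking the KCC2 cotransporter; slope of fluorescence scaled to its starting value between 10 and 20 s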
# Starred values were filed as active, the others as inactive; i = inactive; ? = inconclusive; nt = not tested or not shown. An excerpt weighted towards active compounds, which were near 4.1% of everything screened.
SMILES,KCNQ1 act,hERG rescue,KCNK9 block,KCNQ1 inh,KCNK3 inh,Cl transport mod,KCC2 secondary,KCC2 bumet counter,KCC2 secondary2,HEK293 Tl flux,KCC2 retest ouab,HEK counter2
N#CC(C#N)=C(Nc1ccc(F)cc1)SCc1cccc(F)c1,i,-17,i,i,i,-5.1*,0.005,?,0.025*,?,0.014*,0.0091*
Cc1ccc(-n2c(SCC(=O)N3CC(=O)Nc4ccccc43)nc3ccccc3c2=O)cc1C,i,-15,i,i,i,-0.39,nt,nt,nt,nt,nt,nt
N/C(=N\OC(=O)CCn1cccc(C(F)(F)F)c1=O)c1ccc(Cl)cc1,i,0,i,i,i,-0.21,nt,nt,nt,nt,nt,nt
Cc1cc(CC(C)C)n(-c2nc3ccccc3c(=O)n2OCC(=O)N(C)C)n1,i,-4,i,i,i,10*,0.0074,0.026*,0.036,0.024*,0.032*,0.017*
CCOC(=O)C1=C(C)NC(SCC(=O)O)=C(C#N)C1c1ccco1 (stereo not drawn),i,-7,i,i,i,-1.1,nt,nt,nt,nt,nt,nt
Cc1ccc(C(=O)NC(=S)N2CC(C)OC(C)C2)cc1[N+](=O)[O-] (stereo not drawn),i,-5,i,i,i,nt,0.018*,0.037*,0.03,0.021*,0.035*,0.013*
CCc1nnc(NC(=O)c2ccc(S(=O)(=O)N(CC(C)C)CC(C)C)cc2)o1,nt,nt,nt,nt,i,5.1*,0.012*,0.019*,0.03,0.01*,0.022*,0.0099
Cc1cc(/C=C2\NC(=S)N(C)C2=O)ccc1N1CCCC1,i,-10,i,i,i,6.4*,0.0072,0.012*,?,?,0.016,0.01
CN(c1ccc(OCC(=O)N2CCCC2)cc1)S(=O)(=O)c1ccc(Cl)cc1,nt,nt,nt,nt,i,nt,nt,nt,nt,nt,nt,nt
Fc1ccccc1COc1ccc(Br)cc1CNCc1ccncc1,i,-15,i,i,i,-3.3*,?,0.0057,0.034,0.0068,0.014*,0.01
COc1ccc(N2CCN(CC(=O)Nc3c(C)cc(C)cc3C)CC2)cc1,i,-5,i,i,i,nt,nt,nt,nt,nt,nt,nt
CCc1nnc(NC(=O)c2cccc(S(=O)(=O)N3CC(c4ccccc4)CC3=O)c2)s1 (stereo not drawn),i,-7,i,i,i,-4.4,nt,nt,nt,nt,nt,nt
N=C1S/C(=C\c2ccc(-c3cccc(Cl)c3)o2)C(=O)N1c1nccs1,i,26*,i,i,i,6.6*,0.0073,0.0089*,0.032,0.015*,0.022,0.017*
CCc1ccc(Nc2nnc(SC(C)C(=O)NC3CC3)s2)cc1 (stereo not drawn),nt,nt,nt,nt,i,nt,nt,nt,nt,nt,nt,nt
COC(=O)c1sccc1NC(=S)OC,i,-8,i,i,i,4.7*,?,0.012*,0.033,0.016*,?,0.013*
Cc1cc[n+](CC[n+]2ccc(C)cc2)cc1,i,-4,i,i,i,nt,nt,nt,nt,nt,nt,nt
O=C(CN1CCC(NC(=O)c2cccc(F)c2)CC1)NCc1ccccc1F,i,-14,i,i,i,nt,0.0089,0.0068,0.031,0.0073,0.033,0.01
O=C(Nc1nc(-c2ccccn2)cs1)c1cc(Cl)ccc1[N+](=O)[O-],i,-6,i,i,i,6.8*,0.014*,0.037*,0.039,0.018*,0.038*,0.015*
COc1ccc(-c2nn(-c3ccccc3)cc2C#N)cc1,i,-9,i,i,i,-0.042,nt,nt,nt,nt,nt,nt
Cn1cnc2cc(OC(=O)c3ccccc3)ccc21,i,-1,i,i,i,nt,0.01,0.0066,0.028,0.0073,0.05,?
CCCCC(=O)N1C/C=C\C(c2ccc(OC)cc2)N(Cc2ccc(F)cc2)C(=O)C1 (stereo not drawn),i,-7,i,i,i,-2.8*,0.0088,0.005,0.033,0.0076,0.019,0.011
COCCCNC(=O)C1CCCN(S(C)(=O)=O)C1 (stereo not drawn),i,-7,i,i,i,1,nt,nt,nt,nt,nt,nt
Cc1ccc(-n2cccc2/C=C2\C(=N)N3N=C(C(C)C)SC3=NC2=O)cc1,i,-7,i,i,i,7.1*,0.0068,0.037*,?,0.03*,0.031*,0.017*
CCC(=O)N1CCc2cc(OC)c(OC)cc2C1COc1ccccc1OC (stereo not drawn),i,-9,i,i,i,-5*,0.0055,0.0044,0.03,0.0076,0.02,0.011
CCOc1ccc(N2C(=O)CC(N3CCN(c4ccccc4OC)CC3)C2=O)cc1 (stereo not drawn),i,-10,i,i,i,nt,nt,nt,nt,nt,nt,nt
SMILES,KCNQ1 act,hERG rescue,KCNK9 block,KCNQ1 inh,KCNK3 inh,Cl transport mod,KCC2 secondary,KCC2 bumet counter,KCC2 secondary2,HEK293 Tl flux,KCC2 retest ouab,HEK counter2
CN(C)C(=S)Nc1nc2ccccc2s1,i,-18,i,i,i,69*,0.017*,0.089*,0.034,0.032*,0.059*,0.017*
COC(=O)C(Cc1ccc(OC(=O)c2ccc(Cl)cc2)cc1)N1Cc2ccccc2C1=O (stereo not drawn),i,-19,i,i,i,0.24,nt,nt,nt,nt,nt,nt
COc1ccc(NC(=O)CN2C(=O)NC(c3ccccc3)(c3ccccc3)C2=O)cc1,i,-6,i,i,i,nt,nt,nt,nt,nt,nt,nt
Cc1cccc(N=Nc2c(C)[nH]n(C(N)=S)c2=O)c1C,i,-11,i,i,nt,5.8*,0.0065,0.0093*,0.03,0.0098*,0.02,?
COc1ccc(C(=O)N/N=C/c2ccc(OC)c(COc3ccccc3)c2)cc1,i,-9,i,i,i,nt,nt,nt,nt,nt,nt,nt
CCn1c(=O)c2cc(C(=O)N(C)c3cc(C)ccc3OC)sc2c2ccccc21,i,-13,-15*,i,i,-3*,0.0085,?,0.033,0.0056*,0.019,?
O=C(NCC1OCCc2ccccc21)c1cc(COc2c(F)cccc2F)on1 (stereo not drawn),i,-3,i,i,i,-6*,0.0055,0.0044,?,?,0.013*,0.011
